Reference: ChEMBL document CHEMBL1145178, “Exploring the role of different drug transport routes in permeability screening” (J Med Chem, 2005)
Where a SMILES comes first, the peptide text is derived from it.

Tests used:
[1] = Permeability Coefficient in Caco-2 cell culture model; type: ADME, cell-based; details: human
[2] = Permeability Coefficient in hexadecane membranes model; type: ADME, cell membranes; details: not told
How it was run: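 Hexadecane (5% v/v in hexane) was loaded onto 0.4 µm polycarbonate filters, and the hexane was evaporated for ≥1 h at RT. Drug in HBSS/25 mM HEPES pH 7.4 was placed donor side, with pH 7.4 buffer receiver side, at 37°C and 500 rpm stirring. Receiver sampled over 10–120 min.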

[3] = Fraction absorbed in human intestine after oral administration compound was measured; type: ADME, tissue-based
[4] = Permeability Coefficient in 2/4/A1 cell model; type: ADME, cell-based, Homo sapiens

| SMILES | Papp [1] | Papp [2] | Fa [3] | Papp [4] | Papp (Homo sapiens) |
| --- | --- | --- | --- | --- | --- |
| O=c1[nH]cnc2c1ncn2[C@H]1CC[C@@H](CO)O1 [DIDANOSINE] | 0.25 ×10⁻⁶ cm/s | 0.099 ×10⁻⁶ cm/s | 42% | 14 ×10⁻⁶ cm/s | – |
| C=CCc1ccccc1OCC(O)CNC(C)C (configuration not stated) [ALPRENOLOL] | – | 160 ×10⁻⁶ cm/s | – | 290 ×10⁻⁶ cm/s | – |
| CN(CC(=O)O)C(=O)CN [GLYCYLSARCOSINE] (HELM PEPTIDE1{G.[Sar]}$$$$V2.0) | 0.5 ×10⁻⁶ cm/s | 0.25 ×10⁻⁶ cm/s | 100% | 11 ×10⁻⁶ cm/s | – |
| CC(C)[C@H](N)C(=O)OCCOCn1cnc2c(=O)[nH]c(N)nc21 [VALACYCLOVIR] | 2.3 ×10⁻⁶ cm/s | 0.39 ×10⁻⁶ cm/s | 36% | 35 ×10⁻⁶ cm/s | – |
| CC(C)(C)NCC(O)c1cc(O)cc(O)c1 (configuration not stated) [TERBUTALINE] | 0.23 ×10⁻⁶ cm/s | 0.96 ×10⁻⁶ cm/s | 73% | 41 ×10⁻⁶ cm/s | – |
| CCN1CCCC1CNC(=O)c1cc(S(N)(=O)=O)ccc1OC (configuration not stated) [SULPIRIDE] | – | – | 30% | 11 ×10⁻⁶ cm/s | – |
| O=C(O)c1cc(/N=N/c2ccc(O)c(C(=O)O)c2)ccc1O [OLSALAZINE] | 0.05 ×10⁻⁶ cm/s | 12 ×10⁻⁶ cm/s | 3% | 4.5 ×10⁻⁶ cm/s | – |
| OC[C@H]1O[C@H](OC[C@H]2O[C@H](O[C@]3(CO)O[C@H](CO)[C@@H](O)[C@@H]3O)[C@H](O)[C@@H](O)[C@@H]2O)[C@H](O)[C@@H](O)[C@H]1O [RAFFINOSE] | – | 0.051 ×10⁻⁶ cm/s | 0% | 5.9 ×10⁻⁶ cm/s | – |
| CN/C(=N/CCSCc1nc[nH]c1C)NC#N [CIMETIDINE] | 0.67 ×10⁻⁶ cm/s | 0.085 ×10⁻⁶ cm/s | 80% | 39 ×10⁻⁶ cm/s | – |
| O=C(O)P(=O)(O)O [FOSCARNET] | 0.043 ×10⁻⁶ cm/s | 0.36 ×10⁻⁶ cm/s | 17% | 9.5 ×10⁻⁶ cm/s | – |
| Nc1nc(O)c2ncn(COC(CO)CO)c2n1 [GANCICLOVIR] | – | – | 5% | – | – |
| CN(C)C(=N)N=C(N)N [METFORMIN] | 0.66 ×10⁻⁶ cm/s | 0.51 ×10⁻⁶ cm/s | – | 20 ×10⁻⁶ cm/s | – |
| OC[C@H]1O[C@@H](O[C@@H]2[C@@H](CO)O[C@](O)(CO)[C@H]2O)[C@H](O)[C@@H](O)[C@H]1O [LACTULOSE] | – | 0.081 ×10⁻⁶ cm/s | 1% | 8.9 ×10⁻⁶ cm/s | – |
| CC(C)NCC(O)COc1cccc2[nH]ccc12 (configuration not stated) [PINDOLOL] | – | 0.73 ×10⁻⁶ cm/s | – | 67 ×10⁻⁶ cm/s | – |
| Nc1nc2c(ncn2COCCO)c(=O)[nH]1 [ACYCLOVIR] | 0.38 ×10⁻⁶ cm/s | – | 19% | 8.2 ×10⁻⁶ cm/s | 0.034 cm/s · 10E6 |
| CC(C)(C)NCC(O)COc1cccc2c1C[C@H](O)[C@H](O)C2 (some centres not stated) [NADOLOL] | 0.28 ×10⁻⁶ cm/s | 0.032 ×10⁻⁶ cm/s | 30% | 14 ×10⁻⁶ cm/s | – |
| CN1CC(=O)NC1=N [CREATININE] | 1.2 ×10⁻⁶ cm/s | 0.12 ×10⁻⁶ cm/s | 70% | 21 ×10⁻⁶ cm/s | – |
| CC(C)NCC(O)COc1cccc2ccccc12 (configuration not stated) [PROPRANOLOL] | 204 ×10⁻⁶ cm/s | 58 ×10⁻⁶ cm/s | 100% | 240 ×10⁻⁶ cm/s | – |
| COCCc1ccc(OCC(O)CNC(C)C)cc1 (configuration not stated) [METOPROLOL] | – | 8.6 ×10⁻⁶ cm/s | – | 190 ×10⁻⁶ cm/s | – |
| O=C(O)c1cc(/N=N/c2ccc(S(=O)(=O)Nc3ccccn3)cc2)ccc1O [SULFASALAZINE] | – | – | 12% | 9.6 ×10⁻⁶ cm/s | 0.028 cm/s · 10E6 |
| Cc1ccccc1N1C(=O)c2cc(S(N)(=O)=O)c(Cl)cc2NC1C (configuration not stated) [METOLAZONE] | 4.3 ×10⁻⁶ cm/s | 1.1 ×10⁻⁶ cm/s | 64% | 14 ×10⁻⁶ cm/s | – |
| C[C@H]1O[C@@H](O[C@H]2[C@@H](O)C[C@H](O[C@H]3[C@@H](O)C[C@H](O[C@H]4CC[C@@]5(C)[C@H](CC[C@@H]6[C@@H]5C[C@@H](O)[C@]5(C)[C@@H](C7=CC(=O)OC7)CC[C@]65O)C4)O[C@@H]3C)O[C@@H]2C)C[C@H](O)[C@@H]1O [DIGOXIN] | 1.3 ×10⁻⁶ cm/s | 0.12 ×10⁻⁶ cm/s | 81% | 6.7 ×10⁻⁶ cm/s | – |
| OC[C@@H](O)[C@@H](O)[C@H](O)[C@H](O)CO [MANNITOL] | – | 0.17 ×10⁻⁶ cm/s | – | 11 ×10⁻⁶ cm/s | – |
| O=C1c2c(O)ccc(O)c2C(=O)c2c(NCCNCCO)ccc(NCCNCCO)c21 [MITOXANTRONE] | 2.3 ×10⁻⁶ cm/s | 0.74 ×10⁻⁶ cm/s | – | 7.3 ×10⁻⁶ cm/s | – |
| Nc1nc(=O)c2ncn([C@@H]3C[C@H](CO)[C@H]3CO)c2[nH]1 [LOBUCAVIR] | 0.88 ×10⁻⁶ cm/s | 0.057 ×10⁻⁶ cm/s | 50% | 14 ×10⁻⁶ cm/s | – |
| Cc1cc(=O)n(-c2ccccc2)n1C [ANTIPYRINE] | – | 11 ×10⁻⁶ cm/s | – | 250 ×10⁻⁶ cm/s | – |
| O=P(O)(O)C(Cl)(Cl)P(=O)(O)O [CLODRONIC ACID] | 0.059 ×10⁻⁶ cm/s | 12 ×10⁻⁶ cm/s | 3% | 4.5 ×10⁻⁶ cm/s | – |
| CN(Cc1cnc2nc(N)nc(N)c2n1)c1ccc(C(=O)NC(CCC(=O)O)C(=O)O)cc1 (single isomer, unassigned) [METHOTREXATE] | 0.03 ×10⁻⁶ cm/s | 0.02 ×10⁻⁶ cm/s | 59% | 5.2 ×10⁻⁶ cm/s | – |
